# Source: PubChem
# PLC-beta3 inh – blocks human PLC-beta3 enzyme activity. Purified PLC-beta3, fluorogenic substrate, fluorescence. 370,000 tested, 0.18% active. Q01970. inhibition, % at 12.2 µM; in the data active = inhibition above about 11%;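 note: 0% = median of compound wells on plate and 100% = full blocker control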
# Tb MetRS inh – Trypanosoma brucei MetRS inhibition; purified T. brucei MetRS, ATP depletion, Kinase-Glo luminescence; inhibition, % at 11.9 µM; 360,000 tested, 0.4% active; AID 624268;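 active = inhibition above a per-plate cutoff of the control wells' mean inhibition plus 3 SD, cut at about 5.5% in these data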;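 note: 0% = DMSO wells median and 100% = median of wells with control inhibitor compound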
#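 Test system – parasite MetRS enzyme · Reagent – substrates ATP, L-methionine and bulk Escherichia coli tRNA · Doses – 11.9 µM compound single dose, 0.9% DMSO · Times – 15 min enzyme-compound preincubation, 2 h reaction, 10 min detection, 25 °C · Signal – Kinase-Glo luminescence, ATP depletion format · Controls – DMSO-only wells as low control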
# sPLA2-III inh – Blocks human group III sPLA2 activity. Q9NZ20. QFRET BODIPY PC-A2 liposome hydrolysis, fluorescence. inhibition, % at 12.2 µM. 370,000 tested, 0.56% active. AID 743126;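 active = inhibition above mean plus 3 SD of compounds lying within the high and low control bounds, cut at about 19% in these data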;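 note: 0% = median of test compound wells and 100% = no enzyme DMSO wells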
# PLCg1 inh – inhibitors of human phospholipase C gamma1. purified PLC-gamma1, fluorogenic substrate, fluorescence. inhibition, % at 12.2 µM. 370,000 tested, 0.84% active; in the data active = inhibition above about 9.5%
# hGIII sPLA2 conf – human GIII-sPLA2 inhibition, confirmation. shares compounds with sPLA2-III inh. recombinant hGIII-sPLA2, BODIPY PC-A2 QFRET fluorescence. inhibition, % at 12.2 µM. 2,000 tested, 34% active. AID 743280;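 active = mean inhibition across triplicates above the hit cutoff set in the earlier primary screen, cut at about 19% in these data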;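 note: 0% = enzyme with DMSO and 100% = DMSO wells lacking enzyme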
# 535nm interf – 535nm fluorescence interference, HGIII-sPLA2 counter-screen | shares compounds with sPLA2-III inh | BODIPY FL product fluorescence interference, QFRET | inhibition, % at 12.2 µM | 2,000 tested, 8.5% active | AID 743282;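 active = average inhibition above the solvent-only control mean plus 3 SD, cut at about 6% in these data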;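 note: 0% = DMSO with substrate plus product and 100% = DMSO with substrate alone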
# 535nm interf DR – interferes with 535nm fluorescence in dose response counter-screen; shares compounds with sPLA2-III inh; BODIPY FL product fluorescence interference, cell-free; IC50, µM; 240 tested, under 10 active; AID 743455;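 active = IC50 at or below 10 µM; inactive = IC50 above 10 µM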
# * = called active by the depositor; i = inactive; . = not tested or not shown. Only some compounds are listed: those with a hit (about 1.9% of all), similar ones and a draw of the others.
SMILES,PLC-beta3 inh,Tb MetRS inh,sPLA2-III inh,PLCg1 inh,hGIII sPLA2 conf,535nm interf,others
COc1cc2c(cc1OC)C(c1ccc([N+](=O)[O-])cc1)NCC2 (stereo not given),-14,-1,20*,-3,5,-8,
COc1cccc(NC(=S)NC(=O)/C=C/c2ccco2)c1,-5,-1,0,0,.,.,
CN(C(=O)Nc1ccc(Cl)c(Cl)c1)c1ccccc1C(=O)O,-109,0,21*,-78,5,-4,
CCOC(=O)c1sc(=S)n(C)c1NC(=O)c1ccccc1C,1,0,24*,4,5,-6,
COC(=O)[C@]12C[C@H](CC(=O)N3CCN(C(=O)C4CC4)CC3)C(=O)N(Cc3ccco3)C1=C[C@H](C(C)C)O[C@@H]2C1CC1,-2,.,20*,7,-3,-20,
Nn1c(SCC(=O)NC2CCCCC2)nnc1-c1cc(-c2ccc(Cl)cc2)n[nH]1,0,.,-1,1,.,.,
COC(=O)C1=C(C)N(C)C(=NCC2CC2)NC1c1cccc(F)c1 (stereo not given),-4,.,7,-3,.,.,
CC(=O)NC(c1ccc(C)cc1)c1cc(Cl)c2cccnc2c1O (stereo not given),-22,-1,1,-9,.,.,
O=c1[nH]nc(SCCS(=O)(=O)c2ccc(F)cc2)n1-c1ccc2c(c1)OCCO2,-6,0,21*,3,5,-9,
O=C(Cc1ccc2c(c1)OCO2)N1CCC(n2nc(-c3ccccc3)oc2=O)CC1,1,.,-2,2,.,.,
Cc1c2n(c3ccccc13)CC/C2=N\O,-21,-1,10,-10,.,.,
S=c1[nH]nc(Cc2ccccc2)n1-c1ccc(Cl)cc1,0,-1,20*,-4,21*,2,
CN(Cc1ccccc1)S(=O)(=O)c1cccc(C(=O)OCc2ccc(Oc3ccccc3)cc2)c1,0,.,7,2,.,.,
O=C(CC1CCCC1)N[C@H](C(=O)N1CCC[C@H]1C(=O)NC1CCCC1)C1CCCCC1,0,.,6,0,.,.,
Cc1c(C)n(CC(O)CSc2ccccc2)c2ccccc12 (stereo not given),2,0,1,3,.,.,
CCCNC(=O)COC(=O)c1cc2c(=O)n3ccccc3nc2s1,-351,0,19*,-293,-4,-4,
CC(C)C[C@@H]1COc2cc(F)ccc2S(=O)(=O)N1C,3,.,4,1,.,.,
COC(=O)[C@]12C[C@H](CC(=O)NCc3cccs3)C(=O)N(Cc3ccccc3)C1=C[C@H](C(C)(C)C)O[C@@H]2C,4,.,-6,1,.,.,
O=C(N/C(=C\c1ccccc1)C(=O)N1CCN(CCO)CC1)c1ccccc1,-1,0,21*,0,5,-3,
O=C1CCC[C@H]2Cc3nc4cccc(Cl)c4cc3C[C@]23CCCN13,2,.,3,2,.,.,
Cc1ccccc1NC(=O)c1c(C)cc(=O)oc1C,6,0,23*,-4,-2,-6,
CCOC(=O)c1cc(C#N)c(SCC(=O)c2cc(C#N)c(SC)nc2C)nc1C,-26,1,20*,-20,-11,-3,
Cc1cc(=O)oc(C)c1C(=O)Nc1ccccc1F,0,0,26*,0,1,-8,
COC(=O)c1c(C)cc(C)n2c1nc1ccccc12,i,-1,22*,i,6,-6,
C/C(=N/NC(=O)c1cccnc1)c1cccc(O)c1,-2,.,11,-1,.,.,
SMILES,PLC-beta3 inh,Tb MetRS inh,sPLA2-III inh,PLCg1 inh,hGIII sPLA2 conf,535nm interf,others
O=c1[nH]c(NNC(=S)NCc2ccccc2)nc2c1C1(CCCCC1)Cc1ccccc1-2,-40,-1,23*,-27,32*,9.4*,
O=[N+]([O-])c1cc(Cl)ccc1N1CCCCC1,-3,0,6,2,.,.,
O=C(Nc1ccccc1C(=O)NCC1CC1)c1cccs1,3,.,4,-2,.,.,
COc1ccc(-n2c(COc3ccccc3)nnc2SCC(=O)Nc2ccc3c(c2)OCCO3)cc1,-1,.,-43,2,.,.,
O=C(O)c1ccc(N=Nc2c(O)[nH]c3ccc(Br)cc23)cc1,-8,-1,0,1,.,.,
c1csc(-c2nnc(NC3CCCCC3)c3ccccc23)c1,-33,0,21*,-30,0,-11,
COC(=O)c1sccc1NC(=S)Nc1cc(C)cc(C)c1,-1,-1,23*,-2,15,-4,
CCOC(=O)[C@H](Cc1ccccc1)NC(=O)[C@H]1C[C@@]2(N3CCCCC3)c3ccccc3N(C(=O)OC(C)(C)C)[C@H]2N1C(=O)OC(C)(C)C,6,.,3,3,.,.,
CCOC(=O)[C@@]12CCCC3=C1N(CCC3)C(=O)[C@H]2CC(=O)NCC1CCCCC1,-5,.,12,1,.,.,
Cc1onc(-c2ccccc2)c1C(=O)NN=Cc1cc(Cl)cc(Cl)c1O,i,.,22*,i,17,11*,
COc1cccc2sc(NNC(=O)COc3ccccc3)nc12,-10,0,23*,-5,16,-3,
Cc1cc(C)c(O)c(-c2n[nH]c3c2C(c2cccc(O)c2)N(Cc2ccco2)C3=O)c1 (stereo not given),7,1,24*,6,-49,0,
COc1ccc(C(=O)NC(=S)NNC(=O)c2cccc(C)c2)cc1,-10,.,27*,-3,38*,-7,535nm interf DR=>122
COC(=O)C[C@H]1CC[C@H]2[C@H](COc3ccc(NS(=O)(=O)c4ccccc4C)cc3C(=O)N2C)O1,1,.,2,1,.,.,
Cc1c(NC(=O)C2CCCN(S(=O)(=O)c3c(C(C)C)cc(C(C)C)cc3C(C)C)C2)c(=O)n(-c2ccccc2)n1C (stereo not given),2,.,2,2,.,.,
O=C(NNC(=O)c1cc2cc(Br)ccc2oc1=O)c1ccc(O)cc1O,-5,1,20*,-2,26*,0,
N#CC12C(=O)NC(=O)C1(C#N)C21CCCC1 (stereo not given),-5,0,22*,0,-3,-6,
CS(=O)(=O)N(CC(=O)NCc1ccccc1)Cc1ccc(Cl)cc1,5,-1,-5,2,.,.,
CCCC1CCC2(CCCN2CCOC(=S)Nc2ccccc2)CC1 (stereo not given),-2,.,8,3,.,.,
O=c1c(-c2n[nH]c(=S)n2-c2ccccc2)cccn1Cc1cccc(Cl)c1,-15,0,22*,-9,22*,-1,
O=C1CCC[C@H]2C[C@H](NCc3ccc(Cl)cc3)CC[C@]23CCCN13,2,.,8,0,.,.,
Oc1ccc(-c2csc(Nc3cccc4ccccc34)n2)cc1O,-30,-1,21*,-17,9,11*,
O=S(=O)(O)c1nc2ccccc2n1Cc1ccccc1,-3,0,20*,2,1,-3,
COc1ccc(C2C(C(=O)Nc3ccc(Cl)cc3)CCC(=O)N2c2ccc(OC)cc2)cc1 (stereo not given),0,.,-23,2,.,.,
Cc1onc(-c2c(Cl)cccc2Cl)c1C(=O)N/N=C(\N)COc1ccc(Cl)cc1,-1,-1,28*,5,31*,0,535nm interf DR=>122
Nc1[nH]c(C(=O)c2ccccc2)c(-c2cccc(C(F)(F)F)c2)c1C(=O)c1c[nH]c2ccccc12,-24,.,-7,-16,.,.,
